# According to ChEMBL document CHEMBL2375320, “Synthesis and antimicrobial activity of polyhalo isophthalonitrile derivatives” (2013):
# Active and inactive are the calls of the source. The rule behind the calls is not given here.
# Tests used:
# Assay type in all cases: functional
# Bacillus cereus [1] = test: Antibacterial activity against Bacillus cereus ATCC 14579 assessed as growth inhibition at 1000 ug/mL after 24 hrs by disk diffusion method; settings: for zone of inhibition at 1000 µg/mL: ATCC 14579, 24 h, read-out: IZ
# Escherichia coli = test: Antibacterial activity against Escherichia coli ATCC 8099 assessed as growth inhibition at 1000 ug/mL after 24 hrs by disk diffusion method
# Staphylococcus aureus [2] = test: Antibacterial activity against Staphylococcus aureus ATCC 6538 assessed as growth inhibition at 1000 ug/mL after 24 hrs by disk diffusion method; settings: for zone of inhibition at 1000 µg/mL: ATCC 6538, 24 h, read-out: IZ
# Candida albicans [3] = test: Antifungal activity against Candida albicans ATCC 10231 assessed as growth inhibition at 1000 ug/mL after 72 hrs by disk diffusion method; settings: for zone of inhibition at 1000 µg/mL: ATCC 10231, 72 h, read-out: IZ
# Outline: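 Candida grown and kept on Sabouraud glucose agar plates. Compounds screened at a fixed 1000 µg/mL, with fluconazole as positive control. Plates incubated at 26 °C for 72 h, then zones of inhibition measured in mm.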
# Pseudomonas aeruginosa = test: Antibacterial activity against Pseudomonas aeruginosa ATCC 15442 assessed as growth inhibition at 1000 ug/mL after 24 hrs by disk diffusion method; settings: for zone of inhibition at 1000 µg/mL: ATCC 15442, 24 h, read-out: IZ
# Candida albicans [4] = test: Antifungal activity against Candida albicans ATCC 10231 assessed as growth inhibition after 24 hrs by microbroth dilution method
# Outline: (§1)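 Tube dilution: each compound or positive control (norfloxacin, fluconazole) prepared in DMSO at 11 concentrations from 0.98 to 1000 µg/mL. Inoculum and sterile water added to tubes each holding 1 mL of compound solution. Tubes incubated 24 h and inspected for turbidity. MIC is the lowest concentration with no visible growth. Run in triplicate.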
# Bacillus cereus [5] = test: Antibacterial activity against Bacillus cereus ATCC 14579 assessed as growth inhibition after 24 hrs by microbroth dilution method; settings: ATCC 14579, 24 h; outline: as §1
# Staphylococcus aureus [6] = test: Antibacterial activity against Staphylococcus aureus ATCC 6538 assessed as growth inhibition after 24 hrs by microbroth dilution method; settings: ATCC 6538, 24 h; outline: as §1
SMILES,inhibition zone (IZ) (Bacillus cereus [1]),inhibition zone (IZ) (Escherichia coli),inhibition zone (IZ) (Staphylococcus aureus [2]),inhibition zone (IZ) (Candida albicans [3]),inhibition zone (IZ) (Pseudomonas aeruginosa),zone of inhibition at 1000 µg/mL (Candida albicans [3]) [mm],"MIC (Candida albicans [4]; ATCC 10231, 24 h) [µg/mL]",zone of inhibition at 1000 µg/mL (Staphylococcus aureus [2]) [mm],MIC (Bacillus cereus [5]) [µg/mL],MIC (Staphylococcus aureus [6]) [µg/mL],zone of inhibition at 1000 µg/mL (Bacillus cereus [1]) [mm],zone of inhibition at 1000 µg/mL (Pseudomonas aeruginosa) [mm],MIC (Candida albicans [4]),"zone of inhibition at 1000 µg/mL (Escherichia coli; ATCC 8099, 24 h, read-out: IZ) [mm]"
N#Cc1c(F)c(C#N)c(Sc2ccccc2)c(Cl)c1Sc1ccccc1,inactive,inactive,inactive,inactive,inactive,–,–,–,–,–,–,–,–,–
N#Cc1c(N)c(Cl)c(Cl)c(C#N)c1Cl,inactive,inactive,inactive,inactive,inactive,–,–,–,–,–,–,–,–,–
OC(Cn1cncn1)(Cn1cncn1)c1ccc(F)cc1F [FLUCONAZOLE],–,–,–,–,–,22.5,1,–,–,–,–,–,–,–
N#Cc1c(N)c(Sc2ccccc2)c(Sc2ccccc2)c(C#N)c1Sc1ccccc1,inactive,inactive,inactive,–,inactive,–,–,–,–,–,–,–,–,–
N#Cc1c(N)c(Cl)c(N2CCCCC2)c(C#N)c1N1CCCCC1,inactive,inactive,inactive,–,inactive,–,–,–,–,–,–,–,–,–
CCCSc1c(Cl)c(N)c(C#N)c(SCCC)c1C#N,inactive,inactive,–,–,inactive,–,> 1000,7.5,> 1000,250,–,–,–,–
N#Cc1c(F)c(Cl)c(Nc2ccccc2)c(C#N)c1F,–,inactive,–,–,–,13.6,0.5,13,125,3.9,14.6,7.5,–,–
COc1ccc(Nc2c(Cl)c(Cl)c(C#N)c(Cl)c2C#N)cc1,inactive,inactive,inactive,inactive,inactive,–,–,–,–,–,–,–,–,–
N#Cc1c(N)c(F)c(F)c(C#N)c1F,–,inactive,–,–,–,7.5,62.5,11.8,104,125,8,7.8,–,–
CCCSc1c(Cl)c(N)c(C#N)c(Cl)c1C#N,–,inactive,–,–,inactive,–,> 1000,7,> 1000,500,7,–,–,–
CCCSc1c(F)c(N)c(C#N)c(SCCC)c1C#N,–,inactive,–,–,inactive,–,–,7.9,–,–,7.4,–,–,–
COc1ccc(Nc2c(F)c(F)c(C#N)c(F)c2C#N)cc1,–,inactive,–,inactive,inactive,–,–,8.7,> 1000,375,8.6,–,inactive,–
COc1ccc(Nc2c(Cl)c(F)c(C#N)c(F)c2C#N)cc1,–,inactive,inactive,inactive,inactive,–,–,–,–,–,6.8,–,–,–
N#Cc1c(F)c(F)c(Nc2ccc(Cl)cc2)c(C#N)c1F,–,inactive,–,–,–,13.3,2.3,19.8,31.3,1.5,16.7,7.8,–,–
CN(C)CCCNc1c(F)c(N)c(C#N)c(F)c1C#N,–,inactive,–,–,inactive,–,–,7,–,–,7.1,–,–,–
N#Cc1c(F)c(Cl)c(NCc2ccccc2)c(C#N)c1F,–,inactive,–,–,inactive,13.9,0.5,23.1,0.4,0.5,22.6,–,–,–

SMILES,inhibition zone (IZ) (Bacillus cereus [1]),inhibition zone (IZ) (Escherichia coli),inhibition zone (IZ) (Staphylococcus aureus [2]),inhibition zone (IZ) (Candida albicans [3]),inhibition zone (IZ) (Pseudomonas aeruginosa),zone of inhibition at 1000 µg/mL (Candida albicans [3]) [mm],"MIC (Candida albicans [4]; ATCC 10231, 24 h) [µg/mL]",zone of inhibition at 1000 µg/mL (Staphylococcus aureus [2]) [mm],MIC (Bacillus cereus [5]) [µg/mL],MIC (Staphylococcus aureus [6]) [µg/mL],zone of inhibition at 1000 µg/mL (Bacillus cereus [1]) [mm],zone of inhibition at 1000 µg/mL (Pseudomonas aeruginosa) [mm],MIC (Candida albicans [4]),"zone of inhibition at 1000 µg/mL (Escherichia coli; ATCC 8099, 24 h, read-out: IZ) [mm]"
N#Cc1c(N)c(Cl)c(F)c(C#N)c1F,–,inactive,–,–,inactive,7.3,15.6,8.6,> 1000,46.9,7.4,–,–,–
N#Cc1c(F)c(F)c(Nc2ccccc2)c(C#N)c1F,–,inactive,–,–,–,17.3,3.9,23,6.8,3.3,17.8,8,–,–
N#Cc1c(Sc2ccccc2)c(F)c(Sc2ccccc2)c(C#N)c1Sc1ccccc1,–,inactive,inactive,inactive,inactive,–,–,–,–,–,9.8,–,–,–
N#Cc1c(F)c(Cl)c(F)c(C#N)c1F,inactive,inactive,inactive,inactive,inactive,–,–,–,–,–,–,–,–,–
CCn1cc(C(=O)O)c(=O)c2cc(F)c(N3CCNCC3)cc21 [NORFLOXACIN],–,–,–,–,–,–,–,19.9,0.5,0.5,15.2,18,–,31
CCCSc1c(Cl)c(N)c(C#N)c(F)c1C#N,–,inactive,–,–,inactive,–,> 500,8.5,> 1000,1.6,7.6,–,–,–
N#Cc1c(Cl)c(Cl)c(Cl)c(C#N)c1Cl [CHLOROTHALONIL],–,inactive,–,–,inactive,9.9,0.5,20.1,0.7,0.5,20.2,–,–,–
N#Cc1c(Cl)c(Cl)c(Sc2ccccc2)c(C#N)c1Cl,–,inactive,–,–,inactive,6.8,> 500,7.3,> 1000,250,7,–,–,–
N#Cc1c(Cl)c(Cl)c(Nc2ccccc2)c(C#N)c1Cl,inactive,inactive,inactive,–,inactive,15.3,–,–,–,–,–,–,–,–
N#Cc1c(F)c(F)c(F)c(C#N)c1F,inactive,inactive,inactive,inactive,inactive,–,–,–,–,–,–,–,–,–
CN(C)CCCNc1c(Cl)c(N)c(C#N)c(F)c1C#N,–,inactive,–,–,inactive,–,–,14.2,–,–,15,–,–,–
N#Cc1c(F)c(F)c(NCc2ccccc2)c(C#N)c1F,–,inactive,–,–,inactive,11.6,10.4,19.3,3.9,1.3,18.1,–,–,–
N#Cc1c(F)c(Cl)c(Nc2ccc(Cl)cc2)c(C#N)c1F,–,inactive,–,inactive,–,–,–,10.7,417,26,12.2,7.6,inactive,–
CCCSc1c(Cl)c(SCCC)c(C#N)c(F)c1C#N,–,inactive,–,inactive,inactive,–,> 500,8.8,> 1000,11.7,7.5,–,–,–
N#Cc1c(Cl)c(Cl)c(NCc2ccccc2)c(C#N)c1Cl,inactive,inactive,inactive,inactive,inactive,–,–,–,–,–,–,–,–,–
